Among the data in ChEMBL document CHEMBL1139837, “Synthesis and transfection efficiencies of new lipophilic polyamines” (J Med Chem, 2007) are IC50, Activity and Survival values, retold here.

Calls of active or inactive are those of the source.

Tested on in one data set: not listed separately
The experiment in a line: Inhibition of [14C]spermine uptake into polyamine transporter in CHOK1 cells. To be noted: Cricetulus griseus, CHO-K1. The data set is classed as cell-based. Put shortly:
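Subconfluent CHO-K1 cells were rinsed three times in F12K and dosed with varying compound concentrations. They were incubated 20 min with 1 µM [14C]spermine (31 Ci/mol) in serum-free medium, rinsed (including 1 mM spermine washes), and lysed in 0.5 M NaOH for 1 h at 37 °C. Lysates were neutralized and scintillation-counted to give an IC50.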
In turn, `CCCCCCCC/C=C/CCCCCCCCOc1ccc(CNCCCCNCCCCNCCCCN)cc1OCCCCCCCC/C=C/CCCCCCCC` had a half-maximal inhibitory concentration (IC50) of 10 µM.

In another data set the test system is CHO-K1. The experiment in a line: Transfection efficiency in eGFP encoding DNA transfected CHOK1 cells after 24 hrs at 5 ug/mL. The data set is classed as functional, Cricetulus griseus.
Settings: not given
Put shortly: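 Subconfluent (~50%) CHO-K1 cells were exposed 4 h at 37 °C in F12K to 1 µg/mL eGFP plasmid complexed with lipid (0.5, 2.5 or 5 µg/mL). Medium was then replaced with growth medium for 24 h. Trypsinized cells were scored by FACS. The gate was set above the no-plasmid/no-lipid threshold (5.5), giving % GFP-positive cells; mean ± SD.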
In turn, `CCCCCCCC/C=C/CCCCCCCCOc1ccc(CNCCCCCCCCN)cc1OCCCCCCCC/C=C/CCCCCCCC` registered an Activity of 23%.
The same measure, in the same setting: next, `CCCCCCCC/C=C/CCCCCCCCOc1ccc(CNCCCCNCCCCN)cc1OCCCCCCCC/C=C/CCCCCCCC`: 49%.
On the same count and under the same terms, the result for `CCCCCCCC/C=C/CCCCCCCCOc1ccc(CNCCCCN)cc1OCCCCCCCC/C=C/CCCCCCCC` reads 38%; that for `CCCCCCCC/C=C/CCCCCCCCOc1ccc(CNCCOCCOCCN)cc1OCCCCCCCC/C=C/CCCCCCCC`, 25%; that for `CCCCCCCC/C=C/CCCCCCCCOc1ccc(CNCCCCNCCCCNCCCCN)cc1OCCCCCCCC/C=C/CCCCCCCC`, 67%.
Same read-out and setting: next, `CCCCCCCC/C=C/CCCCCCCCOc1ccc(C(=O)NCCCCNCCCCN)cc1OCCCCCCCC/C=C/CCCCCCCC`: 40%.

A further data set relates to CHO. Briefly: Survival of CHO cells after 48 hrs upto 6.4 uM. The data set is classed as functional, Cricetulus griseus.
Settings: not given
Summed up:
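CHO cells grown at 37 °C, 5% CO2, in RPMI with 10% fetal calf serum, 2 mM glutamine, penicillin/streptomycin and 2 mM aminoguanidine. Viability was checked by trypan blue before each run. Cells were plated at 2e3 cells/mL in 96-well plates and dosed after overnight incubation. DMSO was kept below 40 µM. Growth after 48 h was read as MTT formazan absorbance at 540 nm.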
As to `CCCCCCCC/C=C/CCCCCCCCOc1ccc(CNCCCCCCCCN)cc1OCCCCCCCC/C=C/CCCCCCCC`, the Survival result is listed as “>=90%”.
Same read-out and setting: the result for `CCCCCCCC/C=C/CCCCCCCCOc1ccc(CNCCCCNCCCCN)cc1OCCCCCCCC/C=C/CCCCCCCC` reads “>=90%”.
Consider `CCCCCCCC/C=C/CCCCCCCCOc1ccc(CNCCCCN)cc1OCCCCCCCC/C=C/CCCCCCCC`, for which the Survival entry was “>=90%”.
Still for that read-out and setting: next, `CCCCCCCC/C=C/CCCCCCCCOc1ccc(CNCCOCCOCCN)cc1OCCCCCCCC/C=C/CCCCCCCC`: “>=90%”; `CCCCCCCC/C=C/CCCCCCCCOc1ccc(CNCCCCNCCCCNCCCCN)cc1OCCCCCCCC/C=C/CCCCCCCC`: “>=90%”.
On the same count and under the same terms, the result for `CCCCCCCC/C=C/CCCCCCCCOc1ccc(C(=O)NCCCCNCCCCN)cc1OCCCCCCCC/C=C/CCCCCCCC` reads “>=90%”.

For a further data set, the system named is CHO. The experiment in a line: Cytotoxicity against CHO cells after 24 hrs at 0.5 uM. The data set is classed as cell-based, Cricetulus griseus. To be noted: chinese hamster.
With `CCCCCCCC/C=C/CCCCCCCCOc1ccc(C(=O)NCCCCNCCCCNCCCCN)cc1OCCCCCCCC/C=C/CCCCCCCC`, the Activity amounted to 95%.

Another data set deals with CHO-K1. Briefly: Increase in uptake of DNA in CHOK1 cells after 4 hrs at 5 ug/mL. The format is functional, cell-based. To be noted: Cricetulus griseus. Put shortly: (§1)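 Confluent CHO-K1 cells, rinsed, were incubated 4 h at 37 °C in serum-free F12K with 1 µg/mL Alexa Fluor-488-labeled DNA complexed with cationic lipid at 0.5, 2.5 or 5 µg/mL. Cells were washed with PBS, trypsinized, washed with ice-cold PBS/1% BSA to remove surface signal, then assayed by flow cytometry for internalized fluorescence. Gated percent positive cells were set against DNA-only cells; mean ± SD.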
In the case of `CCCCCCCC/C=C/CCCCCCCCOc1ccc(CNCCCCNCCCCN)cc1OCCCCCCCC/C=C/CCCCCCCC`, the result was Active.
On the same count and under the same terms, the result for `CCCCCCCC/C=C/CCCCCCCCOc1ccc(CNCCCCN)cc1OCCCCCCCC/C=C/CCCCCCCC` reads “Active”; that for `CCCCCCCC/C=C/CCCCCCCCOc1ccc(CNCCCCNCCCCNCCCCN)cc1OCCCCCCCC/C=C/CCCCCCCC`, “Active”.

Another data set concerns CHO-K1. The experiment in a line: Increase in uptake of DNA in CHOK1 cells after 4 hrs. The data set is classed as functional, cell-based. The note with it: Cricetulus griseus. Put shortly: as §1
Consider `CCCCCCCC/C=C/CCCCCCCCOc1ccc(CNCCCCCCCCN)cc1OCCCCCCCC/C=C/CCCCCCCC`, for which the Activity entry was “Dose-dependent effect”.
Still for that read-out and setting: the result for `CCCCCCCC/C=C/CCCCCCCCOc1ccc(CNCCCCNCCCCN)cc1OCCCCCCCC/C=C/CCCCCCCC` reads “Dose-dependent effect”.
On the same count and under the same terms, the result for `CCCCCCCC/C=C/CCCCCCCCOc1ccc(C(=O)NCCCCNCCCCNCCCCN)cc1OCCCCCCCC/C=C/CCCCCCCC` reads “Dose-dependent effect”; that for `CCCCCCCC/C=C/CCCCCCCCOc1ccc(CNCCCCN)cc1OCCCCCCCC/C=C/CCCCCCCC`, “Dose-dependent effect”; that for `CCCCCCCC/C=C/CCCCCCCCOc1ccc(CNCCOCCOCCN)cc1OCCCCCCCC/C=C/CCCCCCCC`, “Dose-dependent effect”.
The same measure, in the same setting: the result for `CCCCCCCC/C=C/CCCCCCCCOc1ccc(CNCCCCNCCCCNCCCCN)cc1OCCCCCCCC/C=C/CCCCCCCC` reads “Dose-dependent effect”; that for `CCCCCCCC/C=C/CCCCCCCCOc1ccc(C(=O)NCCCCNCCCCN)cc1OCCCCCCCC/C=C/CCCCCCCC`, “Dose-dependent effect”.

The IC50 is the concentration needed to halve the response being measured.
